Results reported in ChEMBL document CHEMBL1131456, “Synthesis, pharmacological characterization, and quantitative structure-activity relationship analyses of 3,7,9,9-tetraalkylbispidines: derivatives with specific bradycardic activity” (J Med Chem, 1998).

How the values were obtained:
[1] = species: Cavia porcellus; experiment: Score value indicates decrease of the sinus rate; format: functional
[2] = species: Cavia porcellus; experiment: Score point for the selectivity versus additional effect FRP.; format: functional
[3] = species: Rattus norvegicus; experiment: Score value indicates selectivity against the undesired effect on diastolic blood pressure; format: functional, Artery
[4] = species: Rattus norvegicus; experiment: Total score (SS)
[5] = species: Cavia porcellus; experiment: In vitro activity in guinea pig atria was measured as rate of spontaneously beating right atrium (SR) which reflects the activity of the sinus node; format: functional; details: Cardiac atrium
In short: (§1)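 Isolated guinea pig atria in oxygenated buffer at 35 °C. Right atria beat spontaneously; left atria were paced at 2 Hz with 1 ms rectangular pulses and isometric contractions were recorded. Cumulative concentration–response curves were run with up to five concentrations. EC75/EC125 is the concentration giving a 25% decrease/increase from the predrug value, reported as the geometric mean of individual ECs.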

[6] = system: Rattus norvegicus; experiment: In vivo activity in anesthetized rat was measured as the diastolic arterial pressure which provides information on the peripheral resistance of the cardiovascular system and selectivity regarding bradycardia; format: functional, Artery
In short: (§2)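 Male Wistar rats (280–360 g) under urethane (1.25 g/kg ip), intubated and breathing spontaneously. Femoral arterial pressure was recorded with needle-electrode ECG, analysed every 30 s. Compound was given by continuous femoral-vein infusion at 0.1 mL/min, with concentration raised tenfold every 10 min (3 doses). ED75/ED125 is the dose giving a 25% decrease/increase from the predrug value, reported as the geometric mean of individual EDs.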

[7] = species: Cavia porcellus; experiment: Selectivity quotient (FRP125/SR75); format: functional
In short: (§3)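 Atrial selectivity quotients were calculated from the guinea pig atrial EC values as F75/SR75 and FRP125/SR75.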

[8] = species: Rattus norvegicus; experiment: Selectivity quotient (DAP125/HR75)
[9] = species: Rattus norvegicus; experiment: Score point for the selectivity versus additional effect R&T interval.; format: functional
[10] = system: Rattus norvegicus; experiment: In vivo activity in anesthetized rat was measured as the R alpha T-interval of the rat ECG which reflects the time from ventricular excitation to recovery; format: functional, Cardiac ventricle; in short: as §2
[11] = Partition coefficient (logP); format: physicochemical; details: octanol/water; read-out: logP
In short: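 Lipophilicity was measured by reversed-phase HPLC. Mobile phase was methanol/0.005 M phosphate buffer pH 4 (60/40) with 0.1% SDS and 0.1 M NaClO4, at 23.0 ± 0.5 °C, with UV detection at 205 nm.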

[12] = Selectivity quotient (F75/SR75); # means very high (estimated); format: functional
In short: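 Isolated atria in oxygenated buffer at 35 °C. Spontaneously beating right atria gave sinus rate; left atria paced at 2 Hz with 1 ms rectangular pulses gave isometric force of contraction. Cumulative concentration-response curves used up to five concentrations. EC75 (25% decrease from predrug value) was taken as the geometric mean of individual values. Quotient is F75/SR75.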

[13] = species: Cavia porcellus; experiment: Score value indicates selectivity versus the decrease in force of contraction; format: functional
[14] = species: Cavia porcellus; experiment: Sum of the scores of decrease of the sinus rate and selectivity versus the decrease in force of contraction; format: functional
[15] = species: Rattus norvegicus; experiment: Selectivity quotient (R&T125/HR75)
[16] = species: Rattus norvegicus; experiment: Score value indicates desire effect on heart rate; format: functional
[17] = system: Rattus norvegicus; experiment: In vivo activity in anesthetized rat was measured as heart rate which provides information on in vivo bradycardic activity; format: functional; in short: as §2
[18] = species: Cavia porcellus; experiment: In vitro activity in guinea pig atria as the functional refractory period (FRP), which is the shortest interval between a double stimulus causing a double contraction.; in short: as §1
[19] = species: Cavia porcellus; experiment: Selectivity quotient (F75/SR75); format: functional; in short: as §3
[20] = species: Cavia porcellus; experiment: In vitro activity in guinea pig atria was measured as the peak force of contraction (F) of a stimulated left atrium; format: functional; details: Cardiac atrium; in short: as §1

logP [11]	SMILES	Score [1]	Score [2]	Score [3]	total score (SS) [4]	EC75 [5] [nM]	ED125 [6] [µM/kg]	Selectivity quotient [7]	Selectivity quotient [8]	Score [9]	ED125 [10] [µM/kg]	Selectivity quotient [12]	Score [13]	Score [14]	Selectivity quotient [15]	Score [16]	ED75 [17] [µM/kg]	EC125 [18] [µM]	Selectivity quotient [19]	EC75 [20] [nM]
3.7	CCCCN1CC2CN(CC(C)C)CC(C1)C2(C)C	4	4	-1	4	3070	>41	0.27	>7	5	0.73	#	0	4	0.13	5	5.7	0.82	–	–
3.88	CCCCN1CC2CN(CCCC)CC(C1)C2(C)C	4	4	-6	-1	3000	0.2	0.33	0.04	5	0.57	–	0	4	0.11	5	5.3	1	35	104000
3.13	C=CCCN1CC2CN(CCC=C)CC(C1)C2(C)C	5	3	-1	4	1210	>46	1.54	>6	5	0.94	–	0	5	0.13	5	7.1	1.87	>177	> 215000
3.42	C=CCCN1CC2CN(CCCC)CC(C1)C2(C)C	5	3	-4	1	1210	2.2	1.72	0.37	5	0.7	–	0	5	0.12	5	5.9	2.08	87.6	106000

Second part, the compound before the results:

SMILES	logP [11]	Score [1]	Score [2]	Score [3]	total score (SS) [4]	EC75 [5] [nM]	ED125 [6] [µM/kg]	Selectivity quotient [7]	Selectivity quotient [8]	Score [9]	ED125 [10] [µM/kg]	Selectivity quotient [12]	Score [13]	Score [14]	Selectivity quotient [15]	Score [16]	ED75 [17] [µM/kg]	EC125 [18] [µM]	Selectivity quotient [19]	EC75 [20] [nM]
CCCCN1CC2CN(CC3CCCCC3)CC(C1)C2(C)C	4.98	6	3	-1	4	880	>41	0.55	>7	5	0.96	–	-1	5	0.17	5	5.7	0.48	18.5	16300
CCCC1(CCC)C2CN(C(C)C)CC1CN(C(C)C)C2	4.51	5	4	-3	2	2180	11	0.37	1.72	4	1.8	–	-1	4	0.28	5	6.4	0.8	18.2	39600
CC(C)N1CC2CN(C(C)C)CC(C1)C2(C)C	2.48	2	0	-3	-2	10900	–	10.2	1	4	18	#	-2	0	0.35	1	52	111	–	–
C=CCCN1CC2CN(CCC=C)CC(C1)C21CCCCC1	4.49	6	2	-4	2	400	1.5	2.85	0.31	5	0.58	–	0	6	0.12	6	4.9	1.14	167	75100
CCCCN1CC2CN(CCCC)CC(C1)C2(CCCC)CCCC	7.03	5	3	-3	1	1910	5.1	0.53	0.58	4	3.2	–	-5	0	0.37	4	8.7	1.01	1.12	2140
